Measured values published in PubChem BioAssay AID463132 (The Scripps Research Institute Molecular Screening Center, 2010).

Biological target: Protein phosphatase methylesterase 1 (Homo sapiens) (UniProt Q9Y570)
Experiment: in situ PME-1 inhibition – HeLa cells, western blot, powder samples, late-stage follow-up (AID 463132)
Conditions: demethylated PP2A western blot, 1 h, at 0.5 µM, active compounds read high
Outline: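 Assay system: HeLa cells, endogenous PME-1 / Timing: 1 h compound treatment, 37 °C / Signal: chemiluminescent Western blot with HRP antibody to demethylated PP2A C-terminus / Evaluation: percent inhibition of demethylated PP2A band density versus controls / Controls: high DMSO cells, low empty blot region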

Sequence of Protein phosphatase methylesterase 1 (Homo sapiens) (Q9Y570 whole entry, looked up): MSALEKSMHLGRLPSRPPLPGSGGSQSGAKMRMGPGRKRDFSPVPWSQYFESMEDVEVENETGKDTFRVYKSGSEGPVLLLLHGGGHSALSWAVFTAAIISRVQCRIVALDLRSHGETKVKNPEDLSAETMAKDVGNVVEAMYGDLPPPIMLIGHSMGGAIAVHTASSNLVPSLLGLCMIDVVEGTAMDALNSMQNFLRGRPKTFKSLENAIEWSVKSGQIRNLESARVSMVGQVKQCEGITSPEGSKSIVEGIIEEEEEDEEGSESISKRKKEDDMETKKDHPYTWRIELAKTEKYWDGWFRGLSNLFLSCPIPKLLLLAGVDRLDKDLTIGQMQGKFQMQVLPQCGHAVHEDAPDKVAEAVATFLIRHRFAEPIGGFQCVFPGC

| inhibition [%] | SMILES |
| --- | --- |
| 85 | COC(=O)N1C(=O)[C@](c2ccccc2)(C2CCCCC2)N1C(=O)OC |
| 85 | COC(=O)N1C(=O)[C@](c2ccccc2)(C2CCCC2)N1C(=O)OC |
